The target of data set [1] is T1, DNA repair protein RAD51 homolog 1 (Homo sapiens) (UniProt Q06609).
T1 sequence (whole entry): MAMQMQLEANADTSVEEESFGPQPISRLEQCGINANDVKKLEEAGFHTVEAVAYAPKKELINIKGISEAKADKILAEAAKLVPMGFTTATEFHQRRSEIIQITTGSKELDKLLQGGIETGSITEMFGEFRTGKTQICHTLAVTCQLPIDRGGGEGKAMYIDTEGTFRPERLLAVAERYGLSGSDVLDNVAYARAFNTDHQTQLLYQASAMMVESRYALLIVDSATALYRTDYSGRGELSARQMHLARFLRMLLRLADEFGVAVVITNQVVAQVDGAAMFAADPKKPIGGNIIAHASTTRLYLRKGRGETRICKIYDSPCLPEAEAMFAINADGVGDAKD
Put plainly: Inhibition of RAD51 in human BxPC3 cells assessed as reduction in homologous recombination incubated for 5 hrs by RT-PCR analysis. It is filed as cell-based. Summed up:
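Commercial two-plasmid recombination assay in BxPC-3 cells, with compound applied at different doses for 5 h simultaneously with plasmid transfection. Tested up to 40 μM, limited by solubility. Dose giving 50% HR inhibition estimated by polynomial regression.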

The target in data set [2] is T1, DNA repair protein RAD51 homolog 1 (Homo sapiens). Put plainly: Inhibition of RAD51 in human BxPC3 cells assessed as reduction in cisplatin-induced RAD51 foci formation at 20 uM preincubated for 1 hr in presence of cisplatin and followed by compound wash out and further incubated with fresh medium containing compounds for 4 hrs by DAPI-staining based immunofluorescence analysis. The data set is classed as cell-based. Put shortly:
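DNA damage induced in BxPC-3 by 1 h exposure to 50 μM cisplatin, with or without 20 μM disruptor. RAD51 nuclear foci immunostained and percentage of RAD51-labeled nuclei counted.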

Data set [3] shares this target. Put plainly: Inhibition of RAD51 in human BxPC3 cells assessed as increase in gamma-H2AX labelling at 20 uM after 48 hrs in presence of 10 uM olaparib by immunofluorescence microscopic analysis. The data set is classed as cell-based. Summed up:
(§1)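 Cells exposed 48 h to 20 μM disruptor alone or with 10 μM olaparib, in medium with 0.6% DMSO. Nuclear γ-H2AX foci visualized by immunofluorescence and percentage of labeled nuclei scored. BxPC-3 (functional BRCA2) and Capan-1 (BRCA2-defective) cultures in RPMI 1640 with 10% FBS.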

The target is the same in data set [4]. Nature of the data set: Inhibition of RAD51 in BRCA2 defective human Capan1 cells assessed as increase in gamma-H2AX labelling at 20 uM after 48 hrs in presence of olaparib by immunofluorescence microscopic analysis. Summed up: as §1
Data set [5] concerns BXPC-3. Put plainly: Induction of DNA damage in human BxPC3 cells assessed as micronuclei formation at 20 uM after 72 hrs by DAPI-staining based fluorescence microscopic analysis. The data set is classed as functional, cell-based. Summed up: (§2)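 BxPC-3 cultures treated 72 h with 20 μM disruptor, alone or with 10 μM olaparib, in 0.6% DMSO medium. Micronuclei outside the main nucleus visualized by DNA staining under the microscope. Percentage of micronucleated cells scored.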

Data set [6] relates to BXPC-3. Nature of the data set: Induction of DNA damage in human BxPC3 cells assessed as micronuclei formation at 20 uM after 72 hrs in presence of olaparib by DAPI-staining based fluorescence microscopic analysis. The data set is classed as functional, cell-based. Put shortly: as §2
Data set [7] has as its system BXPC-3. Put plainly: Antiproliferative activity against human BxPC3 cells assessed as increase in cell death at 10 to 15 uM after 72 hrs in presence of olaparib by CellTox Green assay. It is filed as functional, cell-based. Put shortly: (§3)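 BxPC-3 cells in RPMI 1640 with 10% FBS and 2 mM glutamine. Exposed 72 h to disruptor alone or with 10 μM olaparib, in medium containing 0.6% DMSO. Cell death measured in parallel with viability. Disruptor-only and combination cultures compared statistically.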

The test system of data set [8] is BXPC-3. Nature of the data set: Antiproliferative activity against human BxPC3 cells assessed as increase in cell death at 20 uM after 72 hrs in presence of olaparib by CellTox Green assay. It is filed as functional, cell-based. Summed up: as §3
In data set [9] the test system is BXPC-3. Nature of the data set: Induction of apoptosis in human BxPC3 cells assessed as increase in fluorescence at 20 uM after 72 hrs by DAPI/PI staining based fluorescence microscopic analysis. It is filed as functional, cell-based. Put shortly:
(§4)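 BxPC-3 cells treated 72 h with disruptor alone or with olaparib, then stained with mixed DAPI (cell-permeable, nuclear condensation) and propidium iodide (membrane integrity loss). Nuclear morphology and dye uptake examined by fluorescence microscopy.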

Data set [10] has as its system BXPC-3. Nature of the data set: Induction of apoptosis in human BxPC3 cells assessed as increase in fluorescence at 20 uM after 72 hrs in presence of olaparib by DAPI/PI staining based fluorescence microscopic analysis. It is filed as functional, cell-based. Summed up: as §4
Data set [11] has as its system BXPC-3. Put plainly: Synergistic antiproliferative activity against human BxPC3 cells at 20 uM after 72 hrs in presence of 10 uM olaparib by CellTiter-Glo luminescent cell viability assay. It is filed as functional, cell-based. Put shortly: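 BxPC-3 viability data from 72 h exposure to disruptor with 10 μM olaparib (0.6% DMSO medium) used to compute a combination index. CI <0.8 taken as synergism and 0.8–1.2 as additive. CI at each dose tested for difference from 0.8.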
On the technique in general: ATP-based viability assays read luminescence as a measure of living cells.

Data set [12] concerns HK-2. Nature of the data set: Cytotoxicity against human HK2 cells at 20 uM after 72 hrs in presence of 10 uM olaparib by CellTiter-Glo luminescent cell viability assay. To be noted: hk-2, 72 h. The data set is classed as cell-based. Summed up:
(§5)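 HK-2 cells are non-neoplastic immortalized human kidney cells grown in DMEM:F12 with 40 ng/mL dexamethasone. Capan-1 cells are BRCA2-defective and grown in RPMI 1640 with 10% FBS and 2 mM glutamine. Both exposed to disruptor with olaparib in 0.6% DMSO medium for an antiproliferative read-out. Drug interaction assessed by two-way ANOVA and combination index (CI <0.8 synergism, 0.8–1.2 additive).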

Data set [13] concerns CAPAN-1. Put plainly: Synergistic antiproliferative activity against BRCA2 defective human Capan1 cells at 20 uM after 72 hrs in presence of 10 uM olaparib by CellTiter-Glo luminescent cell viability assay. The data set is classed as functional, cell-based. Put shortly:
as §5

The subject of data set [14] is BXPC-3. Nature of the data set: Antiproliferative activity against human BxPC3 cells at 15 uM after 72 hrs in presence of olaparib by CellTiter-Glo luminescent cell viability assay. It is filed as functional, cell-based. Put shortly:
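BxPC-3 cells grown in RPMI 1640 with 10% FBS, penicillin/streptomycin and 2 mM glutamine. Disruptor given alone or with 10 μM olaparib in medium containing 0.6% DMSO, with the same DMSO in controls. Viability read at 72 h, measured alongside cell death.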

Calls of active or inactive are those of the source. The calls are words filed in the database; no cut-off is given here.

The values that follow come from ChEMBL document CHEMBL4402564, “Synthetic Lethality in Pancreatic Cancer: Discovery of a New RAD51-BRCA2 Small Molecule Disruptor That Inhibits Homologous Recombination and Synergizes with Olaparib” (J Med Chem, 2020).

Take `CCC(=O)N1N=C(c2c(-c3ccccc3)c3cc(Cl)ccc3[nH]c2=O)CC1c1ccc(OC)cc1` (racemic): the inhibition result in [1] was “Dose-dependent effect”. Moreover, the inhibition result in data set [2] and in data set [3] was “Active” each time. Also, the inhibition entry in data set [4] was “inactive”. The result in data set [5], in data set [6], in [8], in data set [9], in [10] and in [11] was Active. For the same compound, the result in data set [13] and in [14] was Active. In addition, in [7], the result was inactive. The Activity entry in data set [12] is on record as “Non-Toxic”.
